Assay results as given in ChEMBL document CHEMBL4321831, “Vaccine Adjuvants Derivatized from Momordica Saponins I and II” (J Med Chem, 2019).
Activity calls are given as the source filed them. The calls are words filed in the database; no cut-off is given here.

Experiments:
[1] = Acute toxicity in BALB/c mouse assessed as normal animal behaviour with healthy fur at 100 to 2000 ug, sc measured at day 5 post injection; type: organism-based; settings: in vivo
Outline: (§1)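 Female BALB/c mice, 10 weeks old, 5 per group, given a single subcutaneous injection in the neck of adjuvant in 0.1 mL PBS at doses from 100 to 5000 μg, with untreated controls. Survival was counted 5 days after injection. Surviving mice were checked through day 7 for fur condition, behaviour, lethargy and lesion formation.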

[2] = Acute toxicity in BALB/c mouse assessed as lesion formation at 100 to 2000 ug, sc measured at day 7 post injection; type: organism-based; settings: in vivo; outline: as §1
[3] = test system: Mus musculus; test: Immuno-adjuvant activity in OVA-immunized BALB/c mouse assessed as potentiation of antibody response to OVA by measuring serum anti-OVA IgG1 level at 100 ug, sc administered immediately and on day 14, 28 and measured at week 6 by ELISA (reference value: 113 +/- 37 ug/ml); type: functional
Outline: (§2)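 Female BALB/c mice (8–10 weeks, six per group) got sc OVA (20 μg) plus adjuvant (100 μg) on days 0, 14 and 28. Tail-vein serum was taken before each dose and 2 weeks after the last. ELISA plates were coated with OVA (0.1 μg/mL) in borate-buffered saline, pH 8.2. Serial 2-fold serum dilutions were run in duplicate, detected with HRP anti-mouse IgG/IgG1/IgG2a and o-phenylenediamine, and read at 490 nm.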

[4] = Acute toxicity in BALB/c mouse assessed as mouse survival at 100 to 2000 ug, sc measured after 5 days; type: organism-based; settings: in vivo; outline: as §1
[5] = test system: Mus musculus; test: Immuno-adjuvant activity in OVA-immunized BALB/c mouse assessed as potentiation of antibody response to OVA by measuring increase in serum anti-OVA IgG1 activity at 100 ug, sc administered immediately and on day 14, 28 and measured at week 2 to 4 by ELISA; type: functional, organism-based; outline: as §2
[6] = test system: Mus musculus; test: Immuno-adjuvant activity in OVA-immunized BALB/c mouse assessed as potentiation of antibody response to OVA by measuring serum anti-OVA IgG2a activity at 100 ug, sc administered immediately and on day 14, 28 and measured at week 2 by ELISA; type: functional, organism-based; outline: as §2
[7] = test system: Mus musculus; test: Immuno-adjuvant activity in recombinant Porphyromonas gingivalis HagB-immunized BALB/c mouse assessed as potentiation of antibody response to rHagB by measuring serum anti-rHagB IgG1 activity at 100 ug, sc administered immediately and on day 14, 28 and measured at week 6 by ELISA; type: functional, organism-based
[8] = test system: Mus musculus; test: Immuno-adjuvant activity in OVA-immunized BALB/c mouse assessed as potentiation of antibody response to OVA by measuring increase in serum anti-OVA IgG1 activity at 100 ug, sc administered immediately and on day 14, 28 and measured at week 6 by ELISA; type: functional, organism-based; outline: as §2
[9] = Acute toxicity in BALB/c mouse assessed as lethargy at 100 to 2000 ug, sc measured at day 7 post injection; type: organism-based; settings: in vivo; outline: as §1
[10] = test system: Mus musculus; test: Immuno-adjuvant activity in OVA-immunized BALB/c mouse assessed as potentiation of antibody response to OVA by measuring increase in serum anti-OVA IgG2a activity at 100 ug, sc administered immediately and on day 14, 28 and measured at week 4 to 6 by ELISA; type: functional, organism-based; outline: as §2
[11] = test system: Mus musculus; test: Immuno-adjuvant activity in recombinant Porphyromonas gingivalis HagB-immunized BALB/c mouse assessed as potentiation of antibody response to rHagB by measuring increase in serum anti-rHagB IgG2a activity at 100 ug, sc administered immediately and on day 14, 28 and measured at week 2 to 6 by ELISA; type: functional, organism-based
[12] = test system: Mus musculus; test: Immuno-adjuvant activity in recombinant Porphyromonas gingivalis HagB-immunized BALB/c mouse assessed as potentiation of antibody response to rHagB by measuring increase in serum anti-rHagB IgG activity at 100 ug, sc administered immediately and on day 14, 28 and measured at week 2 to 4 by ELISA; type: functional, organism-based
[13] = Acute toxicity in BALB/c mouse assessed as mouse survival at 5000 ug, sc measured after 5 days; type: organism-based; settings: in vivo; outline: as §1
[14] = test system: Mus musculus; test: Immuno-adjuvant activity in recombinant Porphyromonas gingivalis HagB-immunized BALB/c mouse assessed as potentiation of antibody response to rHagB by measuring increase in serum anti-rHagB IgG activity at 100 ug, sc administered immediately and on day 14, 28 and measured at week 6 by ELISA; type: functional, organism-based
[15] = test system: Mus musculus; test: Immuno-adjuvant activity in OVA-immunized BALB/c mouse assessed as potentiation of antibody response to OVA by measuring ratio of serum anti-OVA IgG2a to serum anti-OVA IG1 level at 100 ug, sc administered immediately and on day 14, 28 and measured at week 6 by ELISA; type: functional
[16] = test system: Mus musculus; test: Immuno-adjuvant activity in OVA-immunized BALB/c mouse assessed as potentiation of antibody response to OVA by measuring increase in serum anti-OVA IgG activity at 100 ug, sc administered immediately and on day 14, 28 and measured at week 2 to 6 by ELISA; type: functional, organism-based; outline: as §2
[17] = test system: Mus musculus; test: Immuno-adjuvant activity in recombinant Porphyromonas gingivalis HagB-immunized BALB/c mouse assessed as potentiation of antibody response to rHagB by measuring increase in serum anti-rHagB IgG1 activity at 100 ug, sc administered immediately and on day 14, 28 and measured at week 2 to 4 by ELISA; type: functional, organism-based
[18] = Toxicity in OVA-immunized BALB/c mouse assessed as changes in body weight at 100 ug, sc administered immediately and on day 14, 28 and measured at week 6; type: organism-based; settings: in vivo
Outline: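 Female BALB/c mice (8–10 weeks, six per group) received sc OVA (20 μg) with adjuvant (100 μg) on days 0, 14 and 28. Body weight was recorded before each immunization and 2 weeks after the final one.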

[19] = test system: Mus musculus; test: Immuno-adjuvant activity in OVA-immunized BALB/c mouse assessed as potentiation of antibody response to OVA by measuring serum anti-OVA IgG2a level at 100 ug, sc administered immediately and on day 14, 28 and measured at week 6 by ELISA (reference value: 0.1 ug/ml); type: functional; outline: as §2
[20] = Acute toxicity in BALB/c mouse assessed as mouse survival at 100 to 200 ug, sc measured after 5 days; type: organism-based; settings: in vivo; outline: as §1
[21] = test system: Mus musculus; test: Immuno-adjuvant activity in OVA-immunized BALB/c mouse assessed as potentiation of antibody response to OVA by measuring increase in serum anti-OVA IgG activity at 100 ug, sc administered immediately and on day 14, 28 and measured at week 2 to 4 by ELISA; type: functional, organism-based; outline: as §2
[22] = test system: Mus musculus; test: Immuno-adjuvant activity in OVA-immunized BALB/c mouse assessed as potentiation of antibody response to OVA by measuring serum anti-OVA IgG activity at 100 ug, sc administered immediately and on day 14, 28 and measured at week 6 by ELISA; type: functional, organism-based; outline: as §2
[23] = test system: Mus musculus; test: Immuno-adjuvant activity in recombinant Porphyromonas gingivalis HagB-immunized BALB/c mouse assessed as potentiation of antibody response to rHagB by measuring increase in serum anti-rHagB IgG2a activity at 100 ug, sc administered immediately and on day 14, 28 and measured at week 2 to 4 by ELISA; type: functional, organism-based
[24] = test system: Mus musculus; test: Immuno-adjuvant activity in OVA-immunized BALB/c mouse assessed as potentiation of antibody response to OVA by measuring increase in serum anti-OVA IgG activity at 100 ug, sc administered immediately and on day 14, 28 and measured at week 4 to 6 by ELISA; type: functional, organism-based; outline: as §2
[25] = test system: Mus musculus; test: Immuno-adjuvant activity in recombinant Porphyromonas gingivalis HagB-immunized BALB/c mouse assessed as potentiation of antibody response to rHagB by measuring serum anti-rHagB IgG2a activity at 100 ug, sc administered immediately and on day 14, 28 and measured at week 6 by ELISA; type: functional, organism-based

Row | SMILES | Activity [3] [µg/mL] | Activity [5] | Activity [6] | Activity [7] | Activity [8] | Activity [10] | Activity [12] | Activity [14] | Ratio [15] | Activity [16] | Activity [17] | Activity [18] | Activity [19] [µg/mL] | other results
1 | CCCCCCCCCCCCNC(=O)[C@H]1O[C@@H](O[C@H]2CC[C@]3(C)[C@H]4CC=C5[C@H]6CC(C)(C)CC[C@]6(C(=O)O[C@@H]6O[C@H](C)[C@H](O)[C@H](O)[C@H]6O[C@@H]6O[C@@H](C)[C@H](O[C@@H]7OC[C@@H](O)[C@H](O)[C@H]7O)[C@@H](O[C@@H]7O[C@H](CO)[C@@H](O)[C@H](O[C@@H]8OC[C@@H](O)[C@H](O)[C@H]8O)[C@H]7O)[C@H]6O)CC[C@@]5(C)[C@]4(C)CC[C@H]3[C@]2(C)C=O)[C@H](O[C@@H]2O[C@H](CO)[C@H](O)[C@H](O)[C@H]2O)[C@@H](O[C@@H]2O[C@@H](C)[C@H](O)[C@@H](O)[C@H]2O)[C@@H]1O | 713 | Active | inactive | inactive | Active | Active | Active | Active | 0.312 | Active | Active | Non-Toxic | 208 | Activity [1]: Non-Toxic; Activity [2]: Non-Toxic; survival at 120 h [4]: 100%; Activity [9]: Non-Toxic; Activity [11]: Active; survival at 120 h [13]: 0%
2 | CC1(C)CC[C@]2(C(=O)O[C@@H]3O[C@H](CO)[C@@H](O)[C@H](O[C@@H]4O[C@H](CO)[C@@H](O)[C@H](O[C@@H]5O[C@H](CO)[C@@H](O)[C@H](O[C@@H]6O[C@H](CO)[C@@H](O)[C@H](O[C@@H]7O[C@H](CO)[C@@H](O)[C@H](O)[C@H]7O)[C@H]6O)[C@H]5O)[C@H]4O)[C@H]3O)[C@H](O)C[C@]3(C)C(=CC[C@@H]4[C@@]5(C)CC[C@H](O[C@@H]6O[C@H](CO)[C@@H](O)[C@H](O[C@@H]7O[C@H](CO)[C@@H](O)[C@H](O[C@@H]8O[C@H](CO)[C@@H](O)[C@H](O)[C@H]8O)[C@H]7O)[C@H]6O)[C@@](C)(C=O)[C@@H]5CC[C@]43C)[C@H]2C1 |  |  |  |  |  |  |  |  |  |  |  |  |  | survival at 120 h [20]: 0%
3 | C[C@@H]1O[C@@H](O[C@H]2[C@H](O)[C@@H](C(=O)O)O[C@@H](O[C@H]3CC[C@]4(C)[C@H]5CC=C6[C@H]7CC(C)(C)CC[C@]7(C(=O)O[C@@H]7O[C@H](C)[C@H](O)[C@H](O)[C@H]7O[C@@H]7O[C@@H](C)[C@H](O[C@@H]8OC[C@@H](O)[C@H](O)[C@H]8O)[C@@H](O[C@@H]8O[C@H](CO)[C@@H](O)[C@H](O[C@@H]9OC[C@@H](O)[C@H](O)[C@H]9O)[C@H]8O)[C@H]7O)CC[C@@]6(C)[C@]5(C)CC[C@H]4[C@]3(C)C=O)[C@@H]2O[C@@H]2O[C@H](CO)[C@H](O)[C@H](O)[C@H]2O)[C@H](O)[C@H](O)[C@H]1O | 233 | Active | inactive | inactive |  | inactive | Active | inactive | <0.001 | inactive | Active | Non-Toxic | 0.2 | 
4 | C[C@@H]1O[C@@H](O[C@H]2[C@H](O)[C@@H](C(=O)O)O[C@@H](O[C@H]3CC[C@]4(C)[C@H]5CC=C6[C@H]7CC(C)(C)CC[C@]7(C(=O)O[C@@H]7O[C@H](C)[C@H](O)[C@H](O)[C@H]7O[C@@H]7O[C@@H](C)[C@H](O[C@@H]8OC[C@@H](O)[C@H](O)[C@H]8O)[C@@H](O[C@@H]8O[C@H](CO)[C@@H](O)[C@H](O[C@@H]9OC[C@@H](O)[C@H](O)[C@H]9O)[C@H]8O)[C@H]7O)[C@H](O)C[C@@]6(C)[C@]5(C)CC[C@H]4[C@]3(C)C=O)[C@@H]2O[C@@H]2O[C@H](CO)[C@H](O)[C@H](O)[C@H]2O)[C@H](O)[C@H](O)[C@H]1O | 262 | Active | inactive | inactive |  | inactive | Active | inactive | <0.001 |  | Active | Non-Toxic | 0.1 | Activity [21]: Active; Activity [22]: inactive
5 | CCCCCCCCCCCCNC(=O)[C@H]1O[C@@H](O[C@H]2CC[C@]3(C)[C@H]4CC=C5[C@H]6CC(C)(C)CC[C@]6(C(=O)O[C@@H]6O[C@H](C)[C@H](O)[C@H](O)[C@H]6O[C@@H]6O[C@@H](C)[C@H](O[C@@H]7OC[C@@H](O)[C@H](O)[C@H]7O)[C@@H](O[C@@H]7O[C@H](CO)[C@@H](O)[C@H](O[C@@H]8OC[C@@H](O)[C@H](O)[C@H]8O)[C@H]7O)[C@H]6O)[C@H](O)C[C@@]5(C)[C@]4(C)CC[C@H]3[C@]2(C)C=O)[C@H](O[C@@H]2O[C@H](CO)[C@H](O)[C@H](O)[C@H]2O)[C@@H](O[C@@H]2O[C@@H](C)[C@H](O)[C@@H](O)[C@H]2O)[C@@H]1O | 869 | Active | inactive | inactive | Active | inactive | Active | inactive | <0.001 |  | Active | Non-Toxic | 1 | Activity [23]: Active; Activity [24]: Active; Activity [25]: inactive
